According to ChEMBL document CHEMBL2062428, “Cyclooxygenase-1-selective inhibitors based on the (E)-2'-des-methyl-sulindac sulfide scaffold” (J Med Chem, 2012):
The source made the active and inactive calls. The calls are words filed in the database; no cut-off is given here.

Assays:
[1] = molecular target: T1, Prostaglandin G/H synthase 1 (Ovis aries) (UniProt P05979); assay: Inhibition of ovine COX-1 using [14C] arachidonic acid as substrate at 4 uM preincubated for 17 mins before substrate addition measured after 3 mins by thin-layer chromatographic analysis
T1 sequence (whole entry): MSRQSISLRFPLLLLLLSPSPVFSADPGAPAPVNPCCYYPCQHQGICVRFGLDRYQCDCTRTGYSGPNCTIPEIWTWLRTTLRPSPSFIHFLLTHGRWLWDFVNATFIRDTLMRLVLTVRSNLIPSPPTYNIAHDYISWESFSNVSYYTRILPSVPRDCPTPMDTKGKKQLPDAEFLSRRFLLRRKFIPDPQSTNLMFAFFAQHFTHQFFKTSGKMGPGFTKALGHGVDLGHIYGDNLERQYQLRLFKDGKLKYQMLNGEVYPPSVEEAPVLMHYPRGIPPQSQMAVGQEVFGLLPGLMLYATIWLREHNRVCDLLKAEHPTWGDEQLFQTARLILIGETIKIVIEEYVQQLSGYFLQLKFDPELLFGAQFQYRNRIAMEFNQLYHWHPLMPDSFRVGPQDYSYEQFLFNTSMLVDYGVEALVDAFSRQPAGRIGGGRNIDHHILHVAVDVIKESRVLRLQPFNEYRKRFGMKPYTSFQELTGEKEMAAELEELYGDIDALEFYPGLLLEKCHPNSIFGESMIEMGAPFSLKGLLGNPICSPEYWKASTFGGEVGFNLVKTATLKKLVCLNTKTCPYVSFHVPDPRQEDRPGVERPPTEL
How it was run: (§1)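 Purified ovine COX-1 or murine COX-2 preincubated with a single 4 μM inhibitor concentration for 17 min. […] Reaction quenched; radioactive products extracted and quantified. Mean ± SEM of two experiments.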

[2] = molecular target: T2, Prostaglandin G/H synthase 2 (Mus musculus) (UniProt Q05769); assay: Inhibition of mouse COX-2 using [14C] arachidonic acid as substrate at 4 uM preincubated for 17 mins before substrate addition measured after 3 mins by thin-layer chromatographic analysis; how it was run: as §1
T2 sequence (whole entry): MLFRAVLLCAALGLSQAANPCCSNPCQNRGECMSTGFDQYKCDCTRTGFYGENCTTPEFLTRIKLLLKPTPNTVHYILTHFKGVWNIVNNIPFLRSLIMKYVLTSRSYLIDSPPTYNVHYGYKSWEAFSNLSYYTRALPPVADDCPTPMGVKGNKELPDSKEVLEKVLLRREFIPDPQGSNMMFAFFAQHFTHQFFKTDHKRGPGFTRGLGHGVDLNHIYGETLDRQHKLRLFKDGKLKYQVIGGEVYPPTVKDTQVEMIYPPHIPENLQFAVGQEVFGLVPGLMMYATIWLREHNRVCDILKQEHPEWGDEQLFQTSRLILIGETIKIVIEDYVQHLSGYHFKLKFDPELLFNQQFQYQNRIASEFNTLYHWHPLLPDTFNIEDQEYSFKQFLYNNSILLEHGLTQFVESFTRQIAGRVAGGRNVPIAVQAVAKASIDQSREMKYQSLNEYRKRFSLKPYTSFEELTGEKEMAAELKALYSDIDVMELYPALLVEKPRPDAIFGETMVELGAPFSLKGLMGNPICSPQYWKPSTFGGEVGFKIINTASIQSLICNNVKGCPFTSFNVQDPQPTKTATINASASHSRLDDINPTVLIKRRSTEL

O=C(O)CC1=C/C(=C\c2ccc(C(=O)O)cc2)c2ccc(F)cc21
inhibition [1]: 43% | inhibition [2]: 0%

CSc1ccc(/C=C2\C=C(CC(=O)NS(=O)(=O)c3ccc(C(F)(F)F)cc3)c3cc(F)ccc32)cc1
inhibition [1]: 48% | inhibition [2]: 19%

O=C(CC1=C/C(=C\c2ccc(-c3ccccc3)cc2)c2ccc(F)cc21)NS(=O)(=O)C(F)(F)F
inhibition [1]: 99% | inhibition [2]: 15%

CCOC(=O)C(C)(C)C1=C/C(=C\c2ccc(-c3ccccc3)cc2)c2ccc(F)cc21
inhibition [1]: 26% | inhibition [2]: 2%

O=C(O)CC1=C/C(=C\c2ccc3cccnc3n2)c2ccc(F)cc21
inhibition [1]: 14% | inhibition [2]: 42%

COc1ccc(S(=O)(=O)NC(=O)CC2=C/C(=C\c3ccc(SC)cc3)c3ccc(F)cc32)cc1
inhibition [1]: 58% | inhibition [2]: 8%

CSc1ccc(/C=C2\C=C(CC(N)=O)c3cc(F)ccc32)cc1
inhibition [1]: 21% | inhibition [2]: 5%

CC(C)(C)Oc1ccc(/C=C2\C=C(CC(=O)O)c3cc(F)ccc32)cc1
inhibition [1]: 17% | inhibition [2]: 5%

CCOC(=O)C(C)(C)C1=C/C(=C\c2cn(C)c3ccccc23)c2ccc(F)cc21
inhibition [1]: 47% | inhibition [2]: 22%

CSc1ccc(/C=C2\C=C(CC(=O)NS(=O)(=O)c3ccc(C)cc3)c3cc(F)ccc32)cc1
inhibition [1]: 55% | inhibition [2]: 20%

COc1ccc2c(c1)C(CC(=O)O)=C/C2=C\c1ccc(-c2ccccc2)cc1
inhibition [1]: 38% | inhibition [2]: 2%

O=C(O)CC1=C/C(=C\c2cccc3ccccc23)c2ccc(F)cc21
inhibition [1]: 53% | inhibition [2]: 7%

CSc1ccc(/C=C2\C=C(CC(=O)NS(=O)(=O)c3ccc(C(C)=O)cc3)c3cc(F)ccc32)cc1
inhibition [1]: 3.5% | inhibition [2]: 26%

CS(=O)(=O)c1ccc(-c2cccc(/C=C3\C=C(CC(=O)O)c4cc(F)ccc43)n2)cc1
inhibition [1]: 13% | inhibition [2]: 54%

CSc1ccc(/C=C2\C=C(CC(=O)NS(=O)(=O)c3ccc(F)cc3)c3cc(F)ccc32)cc1
inhibition [1]: 44% | inhibition [2]: 20%

O=C(O)CC1=C/C(=C\c2ccc(C(F)(F)F)cc2)c2ccc(F)cc21
inhibition [1]: 81% | inhibition [2]: 60%

O=C(O)CC1=C/C(=C\c2ccc(S(=O)(=O)C(F)(F)F)cc2)c2ccc(F)cc21
inhibition [1]: 34% | inhibition [2]: 16%

CCOC(=O)C(C)(C)C1=C/C(=C\c2ccc(-c3ccc(F)cc3)cc2)c2ccc(F)cc21
inhibition [1]: 10% | inhibition [2]: 0%

O=C(O)CC1=C/C(=C\c2cnc(C3CCCCC3)nc2)c2ccc(F)cc21
inhibition [1]: 45% | inhibition [2]: 25%

CCOC(=O)C(C)(C)C1=C/C(=C\c2ccc3c(c2)Cc2ccccc2-3)c2ccc(F)cc21
inhibition [1]: 34% | inhibition [2]: 18%

CSc1ccc(/C=C2\C=C(CC(=O)NS(C)(=O)=O)c3cc(F)ccc32)cc1
inhibition [1]: 21% | inhibition [2]: 7%

COc1ccc(/C=C2\C=C(CC(=O)O)c3cc(F)ccc32)cc1
inhibition [1]: 62% | inhibition [2]: 22%

O=C(O)CC1=C/C(=C\c2ccc(-c3ccccc3)nc2)c2ccc(F)cc21
inhibition [1]: 55% | inhibition [2]: 5%

CSc1ccc(/C=C2\C=C(CC(=O)NS(=O)(=O)c3ccc4ccccc4c3)c3cc(F)ccc32)cc1
inhibition [1]: 74% | inhibition [2]: 26%

O=C(O)CC1=C/C(=C\c2ccc(F)c3ccccc23)c2ccc(F)cc21
inhibition [1]: 61% | inhibition [2]: 22%

CSc1ccc(/C=C2\C=C(CC(=O)NS(=O)(=O)c3ccc(Br)cc3)c3cc(F)ccc32)cc1
inhibition [1]: 40% | inhibition [2]: 30%

O=C(O)CC1=C/C(=C\c2ccc3ccccc3c2)c2ccc(F)cc21
inhibition [1]: 75% | inhibition [2]: 34%

O=C(O)CC1=C/C(=C\c2ccc(-c3ccccc3)c(F)c2)c2ccc(F)cc21
inhibition [1]: 44% | inhibition [2]: 34%

CCOC(=O)C(C)(C)C1=C/C(=C\c2cccc(-c3ccc(F)cc3)n2)c2ccc(F)cc21
inhibition [1]: 24% | inhibition [2]: 21%

CCOC(=O)C(C)(C)C1=C/C(=C\c2cnc(-c3ccccc3)nc2C)c2ccc(F)cc21
inhibition [1]: 25% | inhibition [2]: 9%

O=C(O)CC1=C/C(=C\c2ccc3cccnc3c2)c2ccc(F)cc21
inhibition [1]: 58% | inhibition [2]: 16%

O=C(O)CC1=C/C(=C\c2ccc(-c3ccc(F)nc3)cc2)c2ccc(F)cc21
inhibition [1]: 27% | inhibition [2]: 10%

CCOC(=O)CC1=C/C(=C\c2ccc(C(=O)OCC)cc2)c2ccc(F)cc21
inhibition [1]: 39% | inhibition [2]: 0%

O=C(O)CC1=C/C(=C\c2cnc(-c3ccccc3)nc2)c2ccc(F)cc21
inhibition [1]: 35% | inhibition [2]: 8%

Cc1ccc(/C=C2\C=C(CC(=O)O)c3cc(F)ccc32)cc1
inhibition [1]: 52% | inhibition [2]: 13%

C#Cc1ccc(/C=C2\C=C(CC(=O)O)c3cc(F)ccc32)cc1
inhibition [1]: 62% | inhibition [2]: 17%

CCOC(=O)C(C)(C)C1=C/C(=C\c2ccc(SC)cc2)c2ccc(F)cc21
inhibition [1]: 43% | inhibition [2]: 0%

O=C(O)CC1=C/C(=C\c2ccc(SC(F)(F)F)cc2)c2ccc(F)cc21
inhibition [1]: 77% | inhibition [2]: 35%

CCOC(=O)CC1=C/C(=C\c2ccc(SC)cc2)c2ccc(F)cc21
inhibition [1]: 20% | inhibition [2]: 0%

CSc1ccc(/C=C2\C=C(CC(=O)OC(C)C)c3cc(F)ccc32)cc1
inhibition [1]: 27% | inhibition [2]: 0%

O=C(O)CC1=C/C(=C\c2cccc(-c3ccc(F)cc3)n2)c2ccc(F)cc21
inhibition [1]: 17% | inhibition [2]: 81%

O=C(O)CC1=C/C(=C\c2cccc(-c3ccc4c(c3)OCO4)n2)c2ccc(F)cc21
inhibition [1]: 59% | inhibition [2]: 43%

C[S+]([O-])c1ccc(/C=C2\C=C(CC(=O)O)c3cc(F)ccc32)cc1 (stereo not given)
inhibition [1]: 27% | inhibition [2]: 8.5%

CC(C(=O)O)C1=C/C(=C\c2ccc(-c3ccccc3)cc2)c2ccc(F)cc21 (stereo not given)
inhibition [1]: 30% | inhibition [2]: inactive

O=C(O)CC1=C/C(=C\c2ccc3nccnc3c2)c2ccc(F)cc21
inhibition [1]: 31% | inhibition [2]: 29%

CSc1ccc(/C=C2\C=C(C(C)(C)C(=O)O)c3cc(F)ccc32)cc1
inhibition [1]: 17% | inhibition [2]: 16%

Cc1nc(-c2ccccc2)ncc1/C=C1\C=C(CC(=O)O)c2cc(F)ccc21
inhibition [1]: 19% | inhibition [2]: 19%

CSc1ccc(-c2ccc(/C=C3\C=C(CC(=O)O)c4cc(F)ccc43)cc2)cc1
inhibition [1]: 68% | inhibition [2]: 18%

CSc1ccc(/C=C2\C=C(CC(=O)NS(=O)(=O)c3ccc(OC(F)(F)F)cc3)c3cc(F)ccc32)cc1
inhibition [1]: 47% | inhibition [2]: 32%

O=C(O)CC1=C/C(=C\c2ccc3c(c2)Cc2ccccc2-3)c2ccc(F)cc21
inhibition [1]: 70% | inhibition [2]: 26%

O=C(O)CC1=C/C(=C\c2cccc3cccnc23)c2ccc(F)cc21
inhibition [1]: 51% | inhibition [2]: 0%

COC(=O)CC1=C/C(=C\c2ccc(SC)cc2)c2ccc(F)cc21
inhibition [1]: 39% | inhibition [2]: 9%

CCOC(=O)C(C)(C)C1=C/C(=C\c2ccc(-c3ccccc3)c(F)c2)c2ccc(F)cc21
inhibition [1]: 40% | inhibition [2]: 15%

O=C(O)CC1=C/C(=C\c2ccc(-c3ccc(F)cc3)cc2)c2ccc(F)cc21
inhibition [1]: 33% | inhibition [2]: 16%

CSc1ccc(/C=C2\C=C(CC(=O)NS(=O)(=O)c3ccc(C(C)C)cc3)c3cc(F)ccc32)cc1
inhibition [1]: 45% | inhibition [2]: 2%

O=C(O)CC1=C/C(=C\c2ccc(-c3ccc(C(F)(F)F)cc3)cc2)c2ccc(F)cc21
inhibition [1]: 31% | inhibition [2]: 15%

O=C(O)CC1=C/C(=C\c2cccc(-c3cccs3)n2)c2ccc(F)cc21
inhibition [1]: 15% | inhibition [2]: 28%

CCOC(=O)C(C)C1=C/C(=C\c2ccc(-c3ccccc3)cc2)c2ccc(F)cc21 (stereo not given)
inhibition [1]: 30% | inhibition [2]: 0%

O=C(O)CC1=C/C(=C\c2ccc([S+]([O-])C(F)(F)F)cc2)c2ccc(F)cc21 (stereo not given)
inhibition [1]: 51% | inhibition [2]: 15%

C#CCOc1ccc(/C=C2\C=C(CC(=O)O)c3cc(F)ccc32)cc1OCC
inhibition [1]: 68% | inhibition [2]: 20%
